In ChEMBL document CHEMBL3785029, “Synthesis and Characterization of Fatty Acid Conjugates of Niacin and Salicylic Acid” (J Med Chem, 2016):
The source made the active and inactive calls. The rule behind the calls is not given here.

Key:
Intestine = assay: Drug metabolism in Sprague-Dawley rat intestine assessed as niacin formation at 300 mg/kg, qd administered through oral gavage for 7 days measured 2 hrs post last dose by LC/MS/MS analysis; type: ADME, organism-based; conditions: in vivo
Liver [1] = assay: Drug metabolism in Sprague-Dawley rat liver assessed as nicotinuric acid formation at 300 mg/kg, qd administered through oral gavage for 7 days measured 2 hrs post last dose by LC/MS/MS analysis; type: ADME, organism-based; conditions: in vivo
Plasma = assay: Drug metabolism in Sprague-Dawley rat plasma assessed as niacin linker metabolite N-(2-aminoethyl)nicotinamide formation at 300 mg/kg, qd administered through oral gavage for 7 days measured 2 hrs post last dose by LC/MS/MS analysis; type: ADME, organism-based; conditions: in vivo
Liver [2] = assay: Drug metabolism in Sprague-Dawley rat liver assessed as niacin linker metabolite N-(2-aminoethyl)nicotinamide formation at 300 mg/kg, qd administered through oral gavage for 7 days measured 2 hrs post last dose by LC/MS/MS analysis; type: ADME, organism-based; conditions: in vivo
[3] = Cmax in jugular vein cannulated Sprague-Dawley rat at 30 mg/kg, po measured up to 140 mins; type: ADME, organism-based; parameters: dose 30 mg/kg, route oral; conditions: jugular vein blood
Procedure, shortened: (§1)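 Sprague Dawley rats surgically fitted with indwelling jugular vein and portal vein cannulas; oral dosing, then serial blood draws from both portal and jugular veins at 10, 20, 40 min and 1, 2, 4, 6 hr post dose; plasma analysed for parent and metabolites by LC/MS/MS.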

Rattus norvegicus = assay: Cmax in portal vein cannulated Sprague-Dawley rat assessed as N-(2-aminoethyl)nicotinamide at 30 mg/kg, po measured up to 140 mins; type: ADME, organism-based; parameters: dose 30 mg/kg, route oral; conditions: in vivo; procedure, shortened: as §1
Mus musculus [4] = assay: Inhibition of PCSK9 levels in po dosed ApoE*3-Leiden mouse plasma administered for 16 weeks; type: functional, organism-based
Procedure, shortened: (§2)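 Transgenic ApoE*3-Leiden mice on high-cholesterol Western-type diet dosed over 16 weeks; plasma PCSK9, total cholesterol, triglycerides and lipoprotein profile (VLDL, LDL) assessed at study end.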

Mus musculus [5] = assay: Inhibition of triglyceride levels in po dosed ApoE*3-Leiden mouse plasma administered for 16 weeks; type: functional, organism-based; procedure, shortened: as §2
[6] = target: T1, Fatty-acid amide hydrolase 1 (Homo sapiens, UniProt O00519); assay: Drug metabolism assessed as human recombinant N-terminal FLAG/C-terminal His-tagged FAAH1 (32 to 579 residues)-mediated compound hydrolysis by measuring release of EPA at 25 uM by LC/MS-MS analysis; type: ADME; conditions: TDE = time-dependent effect
T1 sequence (O00519 whole entry): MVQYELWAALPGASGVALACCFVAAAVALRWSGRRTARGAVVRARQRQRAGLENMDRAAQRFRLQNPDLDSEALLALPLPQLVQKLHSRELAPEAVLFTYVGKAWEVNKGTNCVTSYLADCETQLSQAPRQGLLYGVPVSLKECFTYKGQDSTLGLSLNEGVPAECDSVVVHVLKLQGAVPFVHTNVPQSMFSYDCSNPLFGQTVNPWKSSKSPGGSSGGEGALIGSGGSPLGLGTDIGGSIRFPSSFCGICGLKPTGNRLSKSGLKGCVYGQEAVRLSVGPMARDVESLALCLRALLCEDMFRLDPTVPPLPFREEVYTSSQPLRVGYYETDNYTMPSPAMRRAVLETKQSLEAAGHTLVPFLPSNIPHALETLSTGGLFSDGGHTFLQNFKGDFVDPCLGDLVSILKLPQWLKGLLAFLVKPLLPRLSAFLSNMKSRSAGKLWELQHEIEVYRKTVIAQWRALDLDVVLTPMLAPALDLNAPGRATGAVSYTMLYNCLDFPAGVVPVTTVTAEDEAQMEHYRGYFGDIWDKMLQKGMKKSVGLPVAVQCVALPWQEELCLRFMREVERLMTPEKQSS

[7] = target: T1, Fatty-acid amide hydrolase 1; assay: Drug metabolism assessed as human recombinant N-terminal FLAG/C-terminal His-tagged FAAH1 (32 to 579 residues)-mediated compound hydrolysis by measuring release of EPA at 25 uM after 2 hrs by LC/MS-MS analysis in presence of PF-3845; type: ADME
[8] = target: T2, Sterol regulatory element-binding protein 2 (Homo sapiens) (UniProt Q12772); assay: Inhibition of SREBP2 maturation in human HepG2 cells at 25 to 50 uM after overnight incubation by immunoblot analysis; type: cell-based
T2 sequence (whole entry): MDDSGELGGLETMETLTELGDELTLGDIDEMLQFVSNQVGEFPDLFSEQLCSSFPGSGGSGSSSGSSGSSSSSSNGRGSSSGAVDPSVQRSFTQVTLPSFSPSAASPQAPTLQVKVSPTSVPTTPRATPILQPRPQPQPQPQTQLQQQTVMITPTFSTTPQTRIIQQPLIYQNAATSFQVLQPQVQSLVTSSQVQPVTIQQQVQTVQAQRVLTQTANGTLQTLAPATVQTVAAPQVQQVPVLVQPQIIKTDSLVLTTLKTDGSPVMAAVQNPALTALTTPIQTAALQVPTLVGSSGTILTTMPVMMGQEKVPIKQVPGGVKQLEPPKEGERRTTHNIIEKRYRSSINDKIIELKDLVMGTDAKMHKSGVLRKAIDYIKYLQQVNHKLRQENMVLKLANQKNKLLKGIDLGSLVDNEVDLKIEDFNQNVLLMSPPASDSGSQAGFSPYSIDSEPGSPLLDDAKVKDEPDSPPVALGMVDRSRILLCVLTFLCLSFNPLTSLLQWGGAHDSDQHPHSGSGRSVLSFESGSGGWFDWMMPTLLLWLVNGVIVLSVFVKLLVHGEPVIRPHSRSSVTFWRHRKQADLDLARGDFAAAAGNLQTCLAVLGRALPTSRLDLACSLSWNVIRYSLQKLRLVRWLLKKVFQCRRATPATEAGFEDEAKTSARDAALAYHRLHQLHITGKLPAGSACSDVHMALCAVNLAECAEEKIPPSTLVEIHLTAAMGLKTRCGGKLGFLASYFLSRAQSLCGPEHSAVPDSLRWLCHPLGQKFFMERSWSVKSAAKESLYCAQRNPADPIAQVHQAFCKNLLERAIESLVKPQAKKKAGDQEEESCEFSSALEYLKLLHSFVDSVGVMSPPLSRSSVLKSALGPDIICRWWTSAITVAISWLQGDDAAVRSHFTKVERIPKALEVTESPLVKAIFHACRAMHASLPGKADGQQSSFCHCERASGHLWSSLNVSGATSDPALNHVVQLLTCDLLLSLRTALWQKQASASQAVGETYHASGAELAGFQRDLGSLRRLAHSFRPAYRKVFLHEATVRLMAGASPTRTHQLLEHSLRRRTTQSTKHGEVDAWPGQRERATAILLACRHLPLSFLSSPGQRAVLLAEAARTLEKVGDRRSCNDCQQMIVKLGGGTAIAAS
Procedure, shortened: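 Human HepG2 cells incubated with compound (25 and 50 µM), alone or together with 10 µM atorvastatin; mature SREBP-2 protein level assessed.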

Brain [9] = assay: Drug metabolism in Sprague-Dawley rat brain assessed as salicylic acid formation at 300 mg/kg, po administered for 7 days measured 4 hrs post dose on day 7; type: ADME, organism-based; conditions: in vivo
Procedure, shortened: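 Male Sprague Dawley rats, groups of 4, dosed orally at 300 mg/kg once daily for 14 days. Animals killed on days 1, 3, 7 and 14, with plasma, brain, epididymal fat, liver and muscle taken 4 hr after dosing. Parent, salicylic acid and salicyluric acid were measured.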

Brain [10] = assay: Drug metabolism in Sprague-Dawley rat brain assessed as salicylic acid formation at 300 mg/kg, po administered for 14 days followed by 7 day washout cycle measured on day 21; type: ADME, organism-based; conditions: in vivo

| SMILES | Drug metabolism (Intestine) | Drug metabolism (Liver [1]) | Drug metabolism (Plasma) | Drug metabolism (Liver [2]) | Cmax [3] | Cmax (Rattus norvegicus) | inhibition (Mus musculus [4]) | inhibition (Mus musculus [5]) | Drug metabolism [6] | Drug metabolism [7] | inhibition [8] | Drug metabolism (Brain [9]) | Drug metabolism (Brain [10]) |
| --- | --- | --- | --- | --- | --- | --- | --- | --- | --- | --- | --- | --- | --- |
| CC/C=C\C/C=C\C/C=C\C/C=C\C/C=C\CCCC(=O)NCCNC(=O)c1cccnc1 | 279 ng/g | 1356 ng/g | 2296 ng/mL | 10910 ng/g | 35 ng/mL | 2061 ng/mL | Active | Active | tde | metabolite_notdetected | Dose-dependent effect | – | – |
| CC/C=C\C/C=C\C/C=C\C/C=C\C/C=C\C/C=C\CCC(=O)NCCNC(=O)c1ccccc1O [EDASALONEXENT] | – | – | – | – | – | – | – | – | – | – | – | 53.32 ng/g | metabolite_notdetected |
